According to ChEMBL document CHEMBL3351368, “Biphenyl-4-carboxylic acid [2-(1H-indol-3-yl)-ethyl]-methylamide (CA224), a nonplanar analogue of fascaplysin, inhibits Cdk4 and tubulin polymerization: evaluation of in vitro and in vivo anticancer activity” (J Med Chem, 2014):
Calls of active or inactive are those of the source.

What was measured:
[1] = molecular target: Cyclin-dependent kinase 1/cyclin B1 (Homo sapiens, UniProt P06493); assay: Binding affinity to human CDK1/cyclinB1; type: protein-complex assay
CDK9/cyclin T1 = CDK9/cyclin T1 (Homo sapiens, UniProt P50750); assay: Binding affinity to human CDK9/cyclinT1; type: protein-complex assay
[2] = Growth inhibition of p53His273 mut, pRb+ human MiaPaCa cells after 48 hrs by MTT assay; type: functional; conditions: MIA PaCa-2, 48 h
Method in brief: (§1)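 MTT cell proliferation assay. IC50 (µM) was defined as the concentration giving 50% inhibition of cell growth.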

[3] = Growth inhibition of p53+, pRb+ human NCI-H460 cells after 48 hrs by MTT assay; type: functional, cell-based; conditions: NCI-H460, 48 h; method in brief: as §1
NCI-H1299 = assay: Growth inhibition of p53 null, pRb+ human NCI-H1299 cells after 48 hrs by MTT assay; type: functional, cell-based; conditions: NCI-H1299, 48 h; method in brief: as §1
NCI-H358 = assay: Growth inhibition of p53 null, pRb null human NCI-H358 cells after 48 hrs by MTT assay; type: functional, cell-based; conditions: NCI-H358, 48 h; method in brief: as §1
[4] = Growth inhibition of mouse BNL-CL2 cells after 48 hrs by MTT assay; type: functional, cell-based; conditions: BNL CL.2, 48 h; method in brief: as §1
[5] = Growth inhibition of mouse BNL-SVA.8 cells after 48 hrs by MTT assay; type: functional; method in brief: as §1
[6] = Displacement of ethidium bromide from closed circular plasmid DNA (unknown origin) by fluorescence quenching assay
[7] = molecular target: Cyclin-dependent kinase 4/cyclin D1 (Homo sapiens, UniProt P11802); assay: Binding affinity to human CDK4/cyclinD1 using GST-pRB152 as substrate by chemiluminescence assay; type: protein-complex assay
CDK2/Cyclin A2 = CDK2/Cyclin A2 (Homo sapiens, UniProt P24941); assay: Binding affinity to human CDK2/cyclinA using GST-pRB152 as substrate by chemiluminescence assay; type: protein-complex assay
[8] = molecular target: Cyclin-dependent kinase 2/cyclin E1 (Homo sapiens, UniProt P24941); assay: Binding affinity to human CDK2/cyclinE; type: protein-complex assay
[9] = Growth inhibition of p53+, pRb+ human LS 174T cells after 48 hrs by MTT assay; type: functional, cell-based; conditions: LS174T; method in brief: as §1
[10] = Growth inhibition of p53 null,pRb+ human PC3 cells after 48 hrs by MTT assay; type: functional, cell-based; conditions: PC-3, 48 h; method in brief: as §1
A549 = assay: Growth inhibition of p53+, pRb+ human A549 cells after 48 hrs by MTT assay; type: functional, cell-based; conditions: A549, 48 h; method in brief: as §1
[11] = Growth inhibition of p53 null, pRb+ human Calu1 cells after 48 hrs by MTT assay; type: functional, cell-based; conditions: Calu-1, 48 h; method in brief: as §1

CDK9/cyclin T1, sequence (O60563 whole entry): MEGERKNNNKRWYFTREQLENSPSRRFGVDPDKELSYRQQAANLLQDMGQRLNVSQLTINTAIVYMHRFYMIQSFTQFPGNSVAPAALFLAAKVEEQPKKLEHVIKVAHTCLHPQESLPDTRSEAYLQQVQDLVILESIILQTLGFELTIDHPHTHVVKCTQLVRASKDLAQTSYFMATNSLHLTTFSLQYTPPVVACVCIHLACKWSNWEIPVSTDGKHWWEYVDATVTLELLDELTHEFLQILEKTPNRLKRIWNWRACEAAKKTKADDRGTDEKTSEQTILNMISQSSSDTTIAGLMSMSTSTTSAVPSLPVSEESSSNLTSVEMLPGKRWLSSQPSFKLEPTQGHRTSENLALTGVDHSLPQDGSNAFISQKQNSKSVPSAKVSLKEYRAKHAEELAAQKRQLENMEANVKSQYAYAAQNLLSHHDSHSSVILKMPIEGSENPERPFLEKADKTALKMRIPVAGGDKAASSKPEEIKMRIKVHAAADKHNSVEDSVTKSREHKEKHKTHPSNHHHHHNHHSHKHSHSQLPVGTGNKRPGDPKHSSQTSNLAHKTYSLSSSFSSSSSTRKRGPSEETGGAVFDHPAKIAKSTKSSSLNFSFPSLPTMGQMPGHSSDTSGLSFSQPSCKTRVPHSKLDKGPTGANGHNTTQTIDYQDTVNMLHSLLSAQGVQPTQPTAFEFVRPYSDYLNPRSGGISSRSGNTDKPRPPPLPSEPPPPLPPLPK
CDK9/cyclin T1, sequence (P50750 whole entry): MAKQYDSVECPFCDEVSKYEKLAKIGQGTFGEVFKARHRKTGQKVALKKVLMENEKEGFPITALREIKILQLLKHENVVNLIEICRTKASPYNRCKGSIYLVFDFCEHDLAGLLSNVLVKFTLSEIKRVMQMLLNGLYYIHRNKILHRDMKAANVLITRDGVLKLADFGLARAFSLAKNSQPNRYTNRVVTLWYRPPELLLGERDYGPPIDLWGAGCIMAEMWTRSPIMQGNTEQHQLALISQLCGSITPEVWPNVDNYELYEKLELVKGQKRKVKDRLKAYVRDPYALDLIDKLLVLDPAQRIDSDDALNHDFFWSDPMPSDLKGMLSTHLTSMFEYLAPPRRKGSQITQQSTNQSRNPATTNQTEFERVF
Cyclin-dependent kinase 1/cyclin B1, sequence (P06493 whole entry): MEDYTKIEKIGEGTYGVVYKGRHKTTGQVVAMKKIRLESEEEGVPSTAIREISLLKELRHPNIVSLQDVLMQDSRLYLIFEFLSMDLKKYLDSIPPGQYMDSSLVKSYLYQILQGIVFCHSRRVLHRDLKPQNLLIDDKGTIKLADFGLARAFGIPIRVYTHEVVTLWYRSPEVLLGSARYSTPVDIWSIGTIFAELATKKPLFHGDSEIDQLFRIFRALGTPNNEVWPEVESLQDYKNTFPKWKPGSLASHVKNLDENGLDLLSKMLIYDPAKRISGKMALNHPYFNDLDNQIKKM
Cyclin-dependent kinase 1/cyclin B1, sequence (P14635 whole entry, further chain): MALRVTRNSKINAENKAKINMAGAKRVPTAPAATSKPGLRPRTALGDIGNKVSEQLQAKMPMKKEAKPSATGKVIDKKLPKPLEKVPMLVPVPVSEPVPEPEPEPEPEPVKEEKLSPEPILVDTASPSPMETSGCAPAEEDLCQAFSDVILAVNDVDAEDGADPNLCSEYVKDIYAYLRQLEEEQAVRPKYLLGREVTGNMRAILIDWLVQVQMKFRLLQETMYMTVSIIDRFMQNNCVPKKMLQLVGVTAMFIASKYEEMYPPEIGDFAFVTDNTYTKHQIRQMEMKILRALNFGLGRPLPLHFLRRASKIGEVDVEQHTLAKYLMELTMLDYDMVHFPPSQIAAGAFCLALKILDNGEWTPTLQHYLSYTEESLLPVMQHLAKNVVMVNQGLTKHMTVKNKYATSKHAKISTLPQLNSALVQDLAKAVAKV
Cyclin-dependent kinase 4/cyclin D1, sequence (P11802 whole entry): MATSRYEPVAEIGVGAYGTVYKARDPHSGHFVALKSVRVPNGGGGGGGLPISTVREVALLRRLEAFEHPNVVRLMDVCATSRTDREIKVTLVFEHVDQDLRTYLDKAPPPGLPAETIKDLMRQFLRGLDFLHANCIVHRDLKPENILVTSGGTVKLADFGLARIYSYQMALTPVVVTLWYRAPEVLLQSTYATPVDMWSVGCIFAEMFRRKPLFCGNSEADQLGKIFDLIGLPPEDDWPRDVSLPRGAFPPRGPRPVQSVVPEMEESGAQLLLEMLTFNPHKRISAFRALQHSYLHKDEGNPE
Cyclin-dependent kinase 4/cyclin D1, sequence (P24385 whole entry, further chain): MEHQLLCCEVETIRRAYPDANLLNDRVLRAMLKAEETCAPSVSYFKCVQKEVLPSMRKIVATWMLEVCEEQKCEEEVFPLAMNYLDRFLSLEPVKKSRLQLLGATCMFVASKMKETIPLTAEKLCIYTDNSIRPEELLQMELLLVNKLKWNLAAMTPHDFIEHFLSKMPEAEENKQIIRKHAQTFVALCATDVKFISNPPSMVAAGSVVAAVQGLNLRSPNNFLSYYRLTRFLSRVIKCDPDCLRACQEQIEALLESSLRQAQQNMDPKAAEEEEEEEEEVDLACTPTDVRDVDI

| SMILES | IC50 [1] | IC50 (CDK9/cyclin T1) | IC50 [2] | IC50 [3] | IC50 (NCI-H1299) | IC50 (NCI-H358) | IC50 [4] | IC50 [5] | inhibition [6] | IC50 [7] | IC50 (CDK2/Cyclin A2) | IC50 [8] | IC50 [9] | IC50 [10] | IC50 (A549) | IC50 [11] | IC50 [6] |
| --- | --- | --- | --- | --- | --- | --- | --- | --- | --- | --- | --- | --- | --- | --- | --- | --- | --- |
| CN(CCc1c[nH]c2ccccc12)C(=O)c1ccc(C(C)(C)C)cc1 | > 500 µM | > 1000 µM | 10.2 µM | 9.8 µM | 11.5 µM | 14 µM | 18 µM | 22 µM | inactive | – | – | – | – | – | – | – | – |
| O=C1c2ccccc2-[n+]2ccc3c([nH]c4ccccc43)c21 [FASCAPLYSIN CHLORIDE] | > 250 µM | > 250 µM | – | – | – | – | – | – | – | 0.41 µM | > 250 µM | > 250 µM | 0.88 µM | 0.92 µM | 0.69 µM | 1.3 µM | 5 µM |
| CN(CCc1c[nH]c2ccccc12)C(=O)c1ccc(Cl)cc1 | > 500 µM | > 1000 µM | 31 µM | 24 µM | 21 µM | 26 µM | 29 µM | 32 µM | inactive | – | – | – | – | – | – | – | – |
